Experimental data pooled from the literature.
Each line is one published result; the experiments were not run side by side.
Target: Mitogen-activated protein kinase kinase kinase 10 (MAP3K10, Homo sapiens, UniProt Q02779)

Structure (SMILES) | read-out | technique | tested at | remaining binding
Cc1cnn2ncc(-c3ccnc(N(C)C)n3)c2c1 | binding | – | 1 µM | 100%
COc1cc(-c2cn(C3CCc4ccccc4N(CC(F)(F)F)C3=O)nn2)ccc1-n1ccc(C)n1 (stereo not drawn) | cell-free assay | competition with immobilised ligand | 1 µM | 96%
COc1ncc2cc3ccccc3nc2c1C#N | cell-free assay | competition with immobilised ligand | 5 µM | 79%
C[C@H](c1ccnc(Nc2nc3ccc(-c4cc(N(C)C)ncn4)cc3[nH]2)c1)N1CCN(C(=O)CC(F)(F)F)CC1 | cell-free assay | competition with immobilised ligand | 0.1 µM | 100%
Cc1cnc(Nc2ccc(C(=O)N3CCC(N4CCCC4)CC3)cc2)nc1-c1cc2ccccc2s1 | binding | competition with immobilised ligand | 1 µM | 0%
CN(C)c1nccc(-c2cnn3ncccc23)n1 | binding | – | 1 µM | 98%
CNC(=O)c1ccc(Nc2ncc(C(F)(F)F)c(NCc3nccnc3N(C)S(C)(=O)=O)n2)cc1 | cell-free assay | competition with immobilised ligand | 0.1 µM | 68%
c1cnn2ncc(-c3ccnc(N4CCC45COC5)n3)c2c1 | binding | – | 1 µM | 100%
CN1CCN(c2cnc3c(C4CCN(C(=O)c5ccc(OC(F)(F)F)cc5N)CC4)ncnc3c2)CC1 | cell-free assay | competition with immobilised ligand | 1 µM | 100%
C=CC(=O)N1CCC(C(=O)NCC(=O)N2CCN(c3nc(-c4cnc(N)nc4C(F)F)nc(N4CCOCC4)n3)CC2)CC1 | binding | competition with immobilised ligand | 1 µM | 99%
COc1ccnn2ncc(-c3ccnc(N(C)C)n3)c12 | binding | – | 1 µM | 78%
Nc1ncc2c(n1)-c1c([nH]c3ccc(C#CC4CC4)cc13)CCCC2 | binding | competition with immobilised ligand | 1 µM | 91%
CCN1CCN(Cc2ccc(C(=O)Nc3ccc(C)c(Oc4ccc5c(c4)CC(=O)N5)c3)cc2C(F)(F)F)CC1 | binding | competition with immobilised ligand | 1 µM | 100%
N[C@H]1CCN(c2nccc(-c3cnn4ncccc34)n2)C1 | binding | – | 1 µM | 92%
O=c1nc(-c2ccccn2)sc2ccccc12 | binding | competition with immobilised ligand | 1 µM | 100%
COc1cnc(Nc2cccc(S(N)(=O)=O)c2)nc1N1CCN(c2ccccc2)C(=O)C1 | binding | competition with immobilised ligand | 1 µM | 79%
O=C(NCCCN1CCOCC1)c1ccc(Nc2ncc(Cl)c(-c3ccc(Cl)s3)n2)cc1 | binding | competition with immobilised ligand | 1 µM | 3%
C[C@H]1CCN(c2nccc(-c3cnn4ncccc34)n2)C1 | binding | – | 1 µM | 100%
O=C(c1ccc(Nc2ncc(Cl)c(-c3cc4ccccc4s3)n2)cc1)N1CCC(N2CCCC2)CC1 | binding | competition with immobilised ligand | 1 µM | 3.5%
CN(C(=O)c1ccccc1)c1cc(N(C)c2ccc3c(c2)CCc2ccc(C(=O)NCCN4CCOCC4)cc2C3=O)ccc1F | cell-free assay | competition with immobilised ligand | 1 µM | 75%
O=C(NCC1CCOCC1)c1n[nH]cc1NC(=O)c1c(F)cccc1F | binding | competition with immobilised ligand | 1 µM | 100%
